ChEMBL document CHEMBL2375278, “Small-molecule inhibitors of cathepsin L incorporating functionalized ring-fused molecular frameworks” (Bioorg Med Chem Lett, 2013)

Legend:
[1] = biological target: Cathepsin B (Homo sapiens, UniProt P07858); assay: Inhibition of human liver Cathepsin B using Z-Arg-Arg-aminomethylcoumarin as substrate incubated for 5 mins prior to substrate addition measured for 5 mins by fluorometric analysis
Procedure, shortened: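 Assay run with 2% DMSO in the well and a five-minute pre-incubation before substrate. Substrate was used at 60 µM. Activity is reported as IC₅₀ (nM).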

[2] = biological target: Procathepsin L (Homo sapiens, UniProt P07711); assay: Inhibition of human liver Cathepsin L using Z-Phe-Arg-aminomethylcoumarin as substrate incubated for 5 mins prior to substrate addition measured for 5 mins by fluorometric analysis
Procathepsin L, sequence (P07711 whole entry): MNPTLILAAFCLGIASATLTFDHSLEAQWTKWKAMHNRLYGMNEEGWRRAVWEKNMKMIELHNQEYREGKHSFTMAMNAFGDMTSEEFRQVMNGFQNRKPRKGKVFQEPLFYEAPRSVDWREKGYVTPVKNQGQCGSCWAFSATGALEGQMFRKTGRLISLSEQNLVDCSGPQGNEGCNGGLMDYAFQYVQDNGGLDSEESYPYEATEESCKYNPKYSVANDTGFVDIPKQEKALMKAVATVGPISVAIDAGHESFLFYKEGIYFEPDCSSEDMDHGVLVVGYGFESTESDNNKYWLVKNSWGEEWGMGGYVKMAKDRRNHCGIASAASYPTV
Procedure, shortened: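 Assay run with 2% DMSO in the well and a five-minute pre-incubation before substrate. Substrate was used at 50 µM. Activity is reported as IC₅₀ (nM).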

[3] = species: Homo sapiens; assay: Selectivity ratio of IC50 for human liver Cathepsin B to IC50 for human liver Cathepsin L

IC50 [1] [µM]	IC50 [2] [µM]	Ratio IC50 [3]	SMILES
> 10	> 10		COc1ccc2c(c1)CCC/C2=N\NC(N)=S
> 10	> 10		COc1ccc2c(c1)/C(=N/NC(N)=S)CCC2
> 10	> 10		NC(=S)N/N=C1\CCCS(=O)(=O)c2ccc([N+](=O)[O-])cc21
> 10	> 10		COc1cccc2c1CCC/C2=N\NC(N)=S
> 10	0.369	> 20	NC(=S)N/N=C1\CCOc2ccc(Cl)cc21
> 10	> 10		CS(=O)(=O)c1ccc2c(c1)/C(=N/NC(N)=S)CCS2(=O)=O
> 10	> 10		NC(=S)N/N=C1\CCc2ccc(Br)cc21
> 10	> 10		N=C(N)N/N=C1\CCSc2ccc([N+](=O)[O-])cc21
> 10	> 10		NC(=S)N/N=C1\CCNc2ccccc21
> 10	> 10		N=C(N)N/N=C1\CCS(=O)(=O)c2ccc([N+](=O)[O-])cc21
> 10	0.658	> 15.2	NC(=S)N/N=C1\CCCSc2ccc([N+](=O)[O-])cc21
> 10	> 10		CC(=O)N1CC/C(=N\NC(N)=S)c2ccccc21
> 10	> 10		NC(=S)N/N=C1\CC(Nc2ccccc2)c2ccc(Br)cc21 (configuration not stated)
> 10	> 10		NC(=S)N/N=C1\CCCc2cc(N)ccc21
> 10	0.449	> 20	NC(=S)N/N=C1\CCNc2ccc([N+](=O)[O-])cc21
> 10	> 10		NC(=S)NN=C1c2cc([N+](=O)[O-])ccc2-c2ccc([N+](=O)[O-])cc21
> 10	> 10		NC(=S)N/N=C1\CCS(=O)(=O)c2ccc(N)cc21
> 10	≥ 10		NC(=S)N/N=C1\CCCSc2cc(F)c(F)cc21
> 10	> 10		NC(=S)N/N=C1\CCCCc2ccccc21
> 10	> 10		CN1CC/C(=N\NC(N)=S)c2cc(Br)ccc21
> 10	1.74	> 5.7	NC(=S)N/N=C1\CC[S+]([O-])c2ccc([N+](=O)[O-])cc21 (configuration not stated)
> 10	> 10		NC(=S)N/N=C1\CCNc2c(Cc3ccccc3)cccc21
> 10	0.338	> 20	NC(=S)N/N=C1\CCNc2c1cc([N+](=O)[O-])cc2[N+](=O)[O-]
> 10	> 10		NC(=S)N/N=C1\CCCS(=O)(=O)c2cc(F)c(F)cc21
> 10	0.164	> 20	NC(=S)N/N=C1\CCNc2ccc(Br)cc21
> 10	> 10		NC(=S)N/N=C1\CC(c2ccccc2)Oc2ccccc21 (configuration not stated)
> 10	> 10		NC(=S)N/N=C1\CCc2ccccc2C1
> 10	> 10		NC(=S)N/N=C1\CCCc2c(O)cccc21

SMILES	IC50 [1] [µM]	IC50 [2] [µM]	Ratio IC50 [3]
NC(=S)N/N=C1\CCN([N+](=O)[O-])c2ccc([N+](=O)[O-])cc21	> 10	0.228	> 20
NC(=S)N/N=C1\CCN([N+](=O)[O-])c2ccccc21	> 10	> 10	
